From ChEMBL document CHEMBL1143324, “New N-substituted 9-azabicyclo[3.3.1]nonan-3alpha-yl phenylcarbamate analogs as sigma2 receptor ligands: synthesis, in vitro characterization, and evaluation as PET imaging and chemosensitization agents” (Bioorg Med Chem, 2009)

Key:
[1] = target: Sigma non-opioid intracellular receptor 1 (Cavia porcellus, UniProt Q60492); experiment: Displacement of [3H](+)-pentazocine from sigma 1-type opioid receptor in guinea pig brain homogenates; format: tissue-based
[2] = Displacement of [3H]RHM-1 from sigma 2-type opioid receptor in rat liver homogenates; format: tissue-based
[3] = Selectivity ratio, Ki for sigma 1 receptor in guinea pig brain homogenates to Ki for sigma 2 receptor in rat liver homogenates; format: tissue-based
[4] = Partition coefficient, log P of the compound; format: physicochemical; conditions: octanol/water
[5] = target: T1, 5-hydroxytryptamine receptor 3A (Homo sapiens, UniProt P46098); experiment: Binding affinity to 5HT3 receptor
T1 sequence (P46098 whole entry): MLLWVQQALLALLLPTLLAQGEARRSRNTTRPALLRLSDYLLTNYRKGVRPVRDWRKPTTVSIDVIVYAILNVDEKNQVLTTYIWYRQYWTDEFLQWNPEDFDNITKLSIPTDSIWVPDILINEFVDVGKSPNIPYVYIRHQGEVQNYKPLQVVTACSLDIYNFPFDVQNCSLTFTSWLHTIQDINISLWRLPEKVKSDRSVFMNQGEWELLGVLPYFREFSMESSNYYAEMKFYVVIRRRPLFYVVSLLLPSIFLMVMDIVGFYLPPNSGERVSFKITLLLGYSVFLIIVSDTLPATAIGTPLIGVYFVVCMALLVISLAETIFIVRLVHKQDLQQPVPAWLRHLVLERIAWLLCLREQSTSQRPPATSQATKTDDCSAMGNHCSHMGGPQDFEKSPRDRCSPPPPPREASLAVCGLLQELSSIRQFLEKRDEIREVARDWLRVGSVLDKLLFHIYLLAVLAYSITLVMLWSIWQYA

[6] = target: 5-hydroxytryptamine receptor 4 (Homo sapiens, UniProt Q13639); experiment: Binding affinity to 5HT4 receptor
EMT6 = experiment: Binding affinity to sigma 2 receptor in mouse EMT6 cell membrane homogenates; format: cell membranes; conditions: tested as the 18F-labelled form
Blood [7] = experiment: Biodistribution in iv dosed mouse EMT6 cells bearing BALB/c mouse blood after 30 mins; format: ADME, organism-based; conditions: in vivo, 0.5 h
In short: (§1)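 Female BALB/c mice were implanted s.c. in the scapular region with ~5×10^5 EMT-6 cells in PBS 11 days earlier, giving tumors of ~100-150 mg. The 18F tracer (~20 µCi per 150 µL, in 10% ethanol/90% water) was given via tail vein, and mice were killed at 5 min, 30 min, 1 h or 2 h. Tissues were weighed and gamma-counted against a diluted injected-dose standard, giving %ID/g.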

Blood [8] = experiment: Biodistribution in iv dosed mouse EMT6 cells bearing BALB/c mouse blood after 1 hr; format: ADME, organism-based; conditions: in vivo; in short: as §1
Liver [9] = experiment: Biodistribution in iv dosed mouse EMT6 cells bearing BALB/c mouse liver after 5 mins; format: ADME, organism-based; conditions: in vivo; in short: as §1
Liver [10] = experiment: Biodistribution in iv dosed mouse EMT6 cells bearing BALB/c mouse liver after 30 mins; format: ADME, organism-based; conditions: in vivo, 0.5 h; in short: as §1
Kidney = experiment: Biodistribution in iv dosed mouse EMT6 cells bearing BALB/c mouse kidney after 1 hr; format: ADME, organism-based; conditions: in vivo; in short: as §1
Muscle tissue [11] = experiment: Biodistribution in iv dosed mouse EMT6 cells bearing BALB/c mouse muscle after 30 mins; format: ADME, organism-based; conditions: in vivo, 0.5 h; in short: as §1
Muscle tissue [12] = experiment: Biodistribution in iv dosed mouse EMT6 cells bearing BALB/c mouse muscle after 1 hr; format: ADME, organism-based; conditions: in vivo; in short: as §1
Heart [13] = experiment: Biodistribution in iv dosed mouse EMT6 cells bearing BALB/c mouse heart after 5 mins; format: ADME, organism-based; conditions: in vivo; in short: as §1
Heart [14] = experiment: Biodistribution in iv dosed mouse EMT6 cells bearing BALB/c mouse heart after 30 mins; format: ADME, organism-based; conditions: in vivo, 0.5 h; in short: as §1
Brain [15] = experiment: Biodistribution in iv dosed mouse EMT6 cells bearing BALB/c mouse brain after 30 mins; format: ADME, organism-based; conditions: in vivo, 0.5 h; in short: as §1
Brain [16] = experiment: Biodistribution in iv dosed mouse EMT6 cells bearing BALB/c mouse brain after 1 hr; format: ADME, organism-based; conditions: in vivo; in short: as §1
Bone = experiment: Biodistribution in iv dosed mouse EMT6 cells bearing BALB/c mouse bone after 2 hrs; format: ADME, organism-based, Bone element; conditions: in vivo; in short: as §1
[17] = Biodistribution in tumor of iv dosed mouse EMT6 cells bearing BALB/c mouse after 5 mins; format: ADME, organism-based, Neoplasm; conditions: in vivo; in short: as §1
[18] = Biodistribution in tumor of iv dosed mouse EMT6 cells bearing BALB/c mouse after 2 hrs; format: ADME, organism-based, Neoplasm; conditions: in vivo; in short: as §1
[19] = Ratio of drug level in tumor to blood of mouse EMT6 cells bearing BALB/c mouse after 5 mins; format: ADME, cell-based; conditions: emt6, 5 min
In short: (§2)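 Tumor-to-tissue ratios were calculated from %ID/g values at 5 min, 30 min, 1 h and 2 h. The 18F tracer (~20 µCi, tail vein, 10% ethanol/90% water) was given to female BALB/c mice bearing s.c. EMT-6 tumors (~5×10^5 cells implanted 11 days prior; ~100-150 mg). Tissues were gamma-counted against a diluted standard of the injected dose.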

[20] = Ratio of drug level in tumor to blood of mouse EMT6 cells bearing BALB/c mouse after 30 mins; format: ADME, cell-based; conditions: emt6, 0.5 h; in short: as §2
[21] = Ratio of drug level in tumor to blood of mouse EMT6 cells bearing BALB/c mouse after 1 hr; format: ADME, cell-based; conditions: emt6, 1 h; in short: as §2
[22] = Ratio of drug level in tumor to blood of mouse EMT6 cells bearing BALB/c mouse after 2 hrs; format: ADME, cell-based; conditions: emt6, 2 h; in short: as §2
[23] = Ratio of drug level in tumor to muscle of mouse EMT6 cells bearing BALB/c mouse after 5 mins; format: ADME, cell-based; conditions: emt6, 5 min; in short: as §2
[24] = Ratio of drug level in tumor to muscle of mouse EMT6 cells bearing BALB/c mouse after 30 mins; format: ADME, cell-based; conditions: emt6, 0.5 h; in short: as §2
[25] = Ratio of drug level in tumor to muscle of mouse EMT6 cells bearing BALB/c mouse after 1 hr; format: ADME, cell-based; conditions: emt6, 1 h; in short: as §2
[26] = Ratio of drug level in tumor to muscle of mouse EMT6 cells bearing BALB/c mouse after 2 hrs; format: ADME, cell-based; conditions: emt6, 2 h; in short: as §2
[27] = Ratio of drug level in tumor to fat of mouse EMT6 cells bearing BALB/c mouse after 5 mins; format: ADME, cell-based; conditions: emt6, 5 min; in short: as §2
[28] = Ratio of drug level in tumor to fat of mouse EMT6 cells bearing BALB/c mouse after 30 mins; format: ADME, cell-based; conditions: emt6, 0.5 h; in short: as §2
[29] = Ratio of drug level in tumor to fat of mouse EMT6 cells bearing BALB/c mouse after 1 hr; format: ADME, cell-based; conditions: emt6, 1 h; in short: as §2
[30] = Ratio of drug level in tumor to fat of mouse EMT6 cells bearing BALB/c mouse after 2 hrs; format: ADME, cell-based; conditions: emt6, 2 h; in short: as §2
[31] = Ratio of drug level in tumor to muscle of […] EMT6 cells bearing BALB/c mouse after 5 mins; format: ADME, cell-based; conditions: emt6, 5 min
[32] = Ratio of drug level in tumor to muscle of […] EMT6 cells bearing BALB/c mouse after 30 mins; format: ADME, cell-based; conditions: emt6, 0.5 h
[33] = Ratio of drug level in tumor to muscle of […] EMT6 cells bearing BALB/c mouse after 1 hr; format: ADME, cell-based; conditions: emt6, 1 h
[34] = Ratio of drug level in tumor to muscle of […] EMT6 cells bearing BALB/c mouse after 2 hrs; format: ADME, cell-based; conditions: emt6, 2 h

Chain of Sigma non-opioid intracellular receptor 1 (Q60492 whole entry): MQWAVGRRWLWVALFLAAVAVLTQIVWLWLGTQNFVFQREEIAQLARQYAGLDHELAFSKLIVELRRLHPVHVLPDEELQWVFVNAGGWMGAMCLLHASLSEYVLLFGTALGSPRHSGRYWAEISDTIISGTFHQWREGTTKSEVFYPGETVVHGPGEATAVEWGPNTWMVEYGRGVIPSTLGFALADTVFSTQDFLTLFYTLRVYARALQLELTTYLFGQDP
Chain of 5-hydroxytryptamine receptor 4 (Q13639 whole entry): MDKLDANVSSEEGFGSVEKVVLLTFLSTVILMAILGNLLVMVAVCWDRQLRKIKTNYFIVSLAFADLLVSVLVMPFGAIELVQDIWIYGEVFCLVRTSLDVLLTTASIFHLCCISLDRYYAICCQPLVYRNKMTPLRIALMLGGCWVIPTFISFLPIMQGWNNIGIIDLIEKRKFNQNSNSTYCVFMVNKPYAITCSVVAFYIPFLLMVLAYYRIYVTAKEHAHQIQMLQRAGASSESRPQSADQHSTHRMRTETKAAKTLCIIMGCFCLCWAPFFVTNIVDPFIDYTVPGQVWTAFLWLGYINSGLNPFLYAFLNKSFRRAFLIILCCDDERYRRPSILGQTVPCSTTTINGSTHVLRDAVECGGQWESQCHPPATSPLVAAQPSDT

SMILES: COc1ccc(C)cc1NC(=O)OC1CC2CCCC(C1)N2CCF (configuration not stated)
- Ki [1]: 2000 nM
- Ki [2]: 143 nM
- Ratio Ki [3]: 14
- logP [4]: 2.85

SMILES: COc1ccc(CCN2C3CCCC2CC(OC(=O)Nc2cc(C)ccc2OC)C3)cc1 (configuration not stated)
- Ki [1]: 447 nM
- Ki [2]: 126 nM
- Ratio Ki [3]: 4
- logP [4]: 3.22

SMILES: COc1ccc(C)cc1NC(=O)OC1CC2CCCC(C1)N2Cc1ccncc1 (configuration not stated)
- Ki [1]: 1560 nM
- Ki [2]: 522 nM
- Ratio Ki [3]: 3
- logP [4]: 2.94

SMILES: CCn1c(=O)n(C(=O)NC2CC3CCC(C2)N3C)c2ccccc21 (configuration not stated)
- Ki [5]: 1 nM
- Ki [1]: 6300 nM
- Ki [2]: 32 nM
- Ki [6]: 13 nM

SMILES: COc1ccc(C)cc1C(=O)NCCCCN1CCc2cc(OO)c(OO)cc2C1
- Ki [1]: 3080 nM
- Ki [2]: 10.3 nM

SMILES: COc1ccc(C)cc1NC(=O)OC1CC2CCCC(C1)N2CCc1ccc(N(C)C)cc1 (configuration not stated)
- Ki [1]: 1870 nM
- Ki [2]: 195 nM
- Ratio Ki [3]: 10
- logP [4]: 3.36

SMILES: COc1ccc(C)cc1NC(=O)OC1CC2CCCC(C1)N2Cc1cccnc1 (configuration not stated)
- Ki [1]: 2350 nM
- Ki [2]: 184 nM
- Ratio Ki [3]: 13
- logP [4]: 2.7

SMILES: COc1ccc(C)cc1NC(=O)OC1CC2CCCC(C1)N2Cc1ccc(CCF)cc1 (configuration not stated)
- Ki [1]: 1710 nM
- Ki [2]: 0.82 nM
- Ratio Ki [3]: 2090
- Activity (EMT6): 2 nM

SMILES: O=C(CCCN1CCC(O)(c2ccc(Cl)cc2)CC1)c1ccc(F)cc1 [HALOPERIDOL]
- logP [4]: 3.36

SMILES: COc1ccc(CN2C3CCCC2CC(OC(=O)Nc2cc(C)ccc2OC)C3)cc1 (configuration not stated)
- Ki [1]: 323 nM
- Ki [2]: 40.7 nM
- Ratio Ki [3]: 8
- logP [4]: 3.3

SMILES: COc1ccc(C)cc1NC(=O)OC1CC2CCCC(C1)N2CCc1ccc(CCF)cc1 (configuration not stated)
- Ki [1]: 2630 nM
- Ki [2]: 276 nM
- Ratio Ki [3]: 10
- logP [4]: 3.69

SMILES: COc1ccc(C)cc1NC(=O)OC1CC2CCCC(C1)N2Cc1ccccc1 (configuration not stated)
- Ki [5]: > 1000 nM
- Ki [2]: 3.1 nM
- Ki [6]: > 1000 nM

SMILES: COc1ccc(C)cc1NC(=O)OC1CC2CCCC(C1)N2Cc1ccc(F)nc1 (configuration not stated)
- Ki [1]: 2510 nM
- Ki [2]: 572 nM
- Ratio Ki [3]: 4
- logP [4]: 3.21

SMILES: COc1ccc(C)cc1NC(=O)OC1CC2CCCC(C1)N2Cc1ccc(CC[18F])cc1 (configuration not stated)
- Activity (Blood [7]): 0.99 % ID/g
- Activity (Blood [8]): 0.93 % ID/g
- Activity (Liver [9]): 21.14 % ID/g
- Activity (Liver [10]): 28.5 % ID/g
- Activity (Kidney): 10.38 % ID/g
- Activity (Muscle tissue [11]): 2.9 % ID/g
- Activity (Muscle tissue [12]): 1.92 % ID/g
- Activity (Heart [13]): 18.49 % ID/g
- Activity (Heart [14]): 3.7 % ID/g
- Activity (Brain [15]): 2.12 % ID/g
- Activity (Brain [16]): 1.55 % ID/g
- Activity (Bone): 5.68 % ID/g
- Activity [17]: 1.39 % ID/g
- Activity [18]: 4.08 % ID/g
- Activity [19]: 0.82 % ID/g
- Activity [20]: 3.67 % ID/g
- Activity [21]: 3.86 % ID/g
- Activity [22]: 6.96 % ID/g
- Activity [23]: 0.3 % ID/g
- Activity [24]: 1.32 % ID/g
- Activity [25]: 1.92 % ID/g
- Activity [26]: 2.53 % ID/g
- Activity [27]: 0.65 % ID/g
- Activity [28]: 0.45 % ID/g
- Activity [29]: 0.41 % ID/g
- Activity [30]: 0.32 % ID/g
- Activity [31]: 0.01 % ID/g
- Activity [32]: 0.22 % ID/g
- Activity [33]: 0.42 % ID/g
- Activity [34]: 0.82 % ID/g

SMILES: COc1ccc(C)cc1NC(=O)OC1CC2CCCC(C1)N2Cc1ccc(N(C)C)cc1 (configuration not stated)
- Ki [1]: 1440 nM
- Ki [2]: 2.58 nM
- Ratio Ki [3]: 557
- logP [4]: 3.02

SMILES: C=CCN1C2CCCC1CC(OC(=O)Nc1cc(C)ccc1OC)C2 (configuration not stated)
- Ki [1]: 1260 nM
- Ki [2]: 85.9 nM
- Ratio Ki [3]: 15
- logP [4]: 2.86

SMILES: COc1ccc(C)cc1NC(=O)OC1CC2CCCC(C1)N2Cc1ccc(SC)cc1 (configuration not stated)
- Ki [1]: 2020 nM
- Ki [2]: 8190 nM
- logP [4]: 3.92
